ChEMBL document CHEMBL5360619
Activity calls are given as the source filed them. No cut-off for these calls is given here.

Legend:
[1] = test system: Mycobacterium tuberculosis; experiment: Antimycobacterial activity against Mycobacterium tuberculosis Erdman harboring frameshift mutation in KatG at amino acid 6 assessed as reduction in colony forming units at […] incubated for 13 days (reference value: 9.07 x 10^9 CFU/mL); format: functional; conditions: dose 2.5 µg/ml; time 13 day
[2] = test system: Mycobacterium tuberculosis; experiment: Antimycobacterial activity against Mycobacterium tuberculosis Erdman harboring frameshift mutation in KatG at amino acid 6 assessed as reduction in colony forming units at 1 uM incubated for 13 days; format: functional, organism-based; conditions: time 13.0 day
In short: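 katG frameshift mutant grown to log phase in Sauton's medium, diluted to 5 × 10^7 CFU/mL, given 1 μM compound (imidazole salt in DMSO); IMD/DMSO vehicle controls. Incubated rolling at 37 °C. After 13 days, serial dilutions plated on 7H11 agar with ADC for CFU. Two experiments, each in duplicate; one-way ANOVA with Tukey's correction.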

[3] = test system: Mycobacterium tuberculosis; experiment: Reversal of isoniazid resistance in Mycobacterium tuberculosis Erdman harboring frameshift mutation in KatG at amino acid 6 assessed as reduction in surviving bacteria by measuring reduction in colony forming units at 1 uM incubated for 13 days; format: functional, organism-based; conditions: time 13.0 day

SMILES: NNC(=O)c1ccncc1 [ISONIAZID]
- Activity [1]: 8.09 10^8CFU/ml

SMILES: O=C(O)C1CSc2c(C3CC3)c(Cc3cccc4ccccc34)cc(=O)n21.c1c[nH]cn1 (racemic)
- Activity [2]: inactive
- Activity [3]: inactive

SMILES: O=C(O)C1CSc2c(C3CC3)c(-c3cc(-c4ccc5ccccc5c4)no3)cc(=O)n21.c1c[nH]cn1 (racemic)
- Activity [2]: inactive
- Activity [3]: Active
